One assay has as its target Carbonic anhydrase 1 (Homo sapiens, UniProt P00915). As to the kind of experiment: Inhibition of human CA1 preincubated for 15 mins by stopped-flow CO2 hydration kinetic assay based Cheng-Prusoff equation analysis.
The target of the next assay is Carbonic anhydrase 2 (Homo sapiens, UniProt P00918). As to the kind of experiment: Inhibition of human CA2 preincubated for 15 mins by stopped-flow CO2 hydration kinetic assay based Cheng-Prusoff equation analysis.
The next assay deals with Carbonic anhydrase 4 (Homo sapiens, UniProt P22748). Description: Inhibition of human CA4 preincubated for 15 mins by stopped-flow CO2 hydration kinetic assay based Cheng-Prusoff equation analysis.
The target of a further assay is Carbonic anhydrase 12 (Homo sapiens, UniProt O43570). As to the kind of experiment: Inhibition of human CA12 preincubated for 15 mins by stopped-flow CO2 hydration kinetic assay based Cheng-Prusoff equation analysis.
The species entered for assay [1] is Homo sapiens. As to the kind of experiment: Selectivity index, ratio of Ki for inhibition of human CA1 to Ki for inhibition of human CA2. The method, boiled down: (§1)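 Ratio of Ki values. Each Ki came from stopped-flow CA-catalysed CO2 hydration with recombinant in-house hCA isoforms, phenol red 0.2 mM read at 557 nm, 20 mM Hepes pH 7.5, 20 mM Na2SO4, and CO2 1.7–17 mM. Inhibitor and enzyme were preincubated 15 min at room temperature. Initial rates, less the uncatalysed rate, were fit by nonlinear least squares with Cheng–Prusoff. Mean of ≥3 determinations.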

For assay [2], the species on record is Homo sapiens. As to the kind of experiment: Selectivity index, ratio of Ki for inhibition of human CA1 to Ki for inhibition of human CA4. The method, boiled down:
as §1

Assay [3] is filed under the species Homo sapiens. As to the kind of experiment: Selectivity index, ratio of Ki for inhibition of human CA2 to Ki for inhibition of human CA4. The method, boiled down: as §1
The species named for assay [4] is Homo sapiens. Description: Selectivity index, ratio of Ki for inhibition of human CA1 to Ki for inhibition of human CA12. The method, boiled down: as §1
For assay [5], the species on record is Homo sapiens. As to the kind of experiment: Selectivity index, ratio of Ki for inhibition of human CA2 to Ki for inhibition of human CA12. The procedure, abridged: as §1
The species named for assay [6] is Homo sapiens. Description: Selectivity index, ratio of Ki for inhibition of human CA4 to Ki for inhibition of human CA12. The method, boiled down: as §1

Carbonic anhydrase 12, sequence (O43570 whole entry, canonical isoform): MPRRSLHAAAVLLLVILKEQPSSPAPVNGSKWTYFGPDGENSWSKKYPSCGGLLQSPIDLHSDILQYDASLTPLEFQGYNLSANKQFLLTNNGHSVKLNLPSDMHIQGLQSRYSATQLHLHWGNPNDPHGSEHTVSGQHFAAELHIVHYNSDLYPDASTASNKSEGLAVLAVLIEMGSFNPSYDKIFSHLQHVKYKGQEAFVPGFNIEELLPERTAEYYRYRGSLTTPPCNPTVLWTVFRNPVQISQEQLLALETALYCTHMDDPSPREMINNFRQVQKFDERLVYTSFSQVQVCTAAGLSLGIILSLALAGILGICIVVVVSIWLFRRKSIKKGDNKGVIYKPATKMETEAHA
Carbonic anhydrase 4, sequence (P22748 whole entry): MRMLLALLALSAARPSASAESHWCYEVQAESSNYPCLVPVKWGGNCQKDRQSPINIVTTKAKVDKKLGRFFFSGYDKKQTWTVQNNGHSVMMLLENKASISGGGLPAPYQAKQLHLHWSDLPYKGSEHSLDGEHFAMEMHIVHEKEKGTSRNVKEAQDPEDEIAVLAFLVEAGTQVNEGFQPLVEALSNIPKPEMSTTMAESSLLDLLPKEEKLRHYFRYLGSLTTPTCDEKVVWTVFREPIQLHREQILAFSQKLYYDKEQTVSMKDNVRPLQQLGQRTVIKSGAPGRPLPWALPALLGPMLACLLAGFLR
Carbonic anhydrase 1, sequence (P00915 whole entry): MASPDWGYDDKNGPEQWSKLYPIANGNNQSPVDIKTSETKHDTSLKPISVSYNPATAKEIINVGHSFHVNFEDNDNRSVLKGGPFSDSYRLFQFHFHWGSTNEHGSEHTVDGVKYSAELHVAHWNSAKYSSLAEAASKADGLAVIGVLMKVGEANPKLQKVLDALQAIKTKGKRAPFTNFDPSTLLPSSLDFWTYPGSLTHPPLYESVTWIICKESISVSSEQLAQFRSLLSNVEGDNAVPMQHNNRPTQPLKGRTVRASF

For orientation: Ki means the dissociation constant of the complex between target and ligand, obtained from inhibition or displacement. Turning to `CCCCCCN(CCCCCC)CC(=O)N(CCc1ccc(S(N)(=O)=O)cc1)Cc1ccc2ccccc2c1`, the Ki on Carbonic anhydrase 1 was 541 nM; at Carbonic anhydrase 2, 4560 nM; on Carbonic anhydrase 4 it was > 10000 nM; on Carbonic anhydrase 12, 61.7 nM. In addition, the Ratio Ki in the assay filed under Homo sapiens [1] was 0.1; in the assay filed under Homo sapiens [2], < 0.05; in the assay filed under Homo sapiens [3], < 0.5; in the assay filed under Homo sapiens [4], 8.8; in the assay filed under Homo sapiens [5], 74; in the assay listed under Homo sapiens [6], > 162.

Turning to `N#CCCN(CCc1ccccc1)CC(=O)N(CCc1ccc(S(N)(=O)=O)cc1)Cc1ccco1`, the inhibition constant (Ki) stood at 301 nM on Carbonic anhydrase 1, 73.2 nM at Carbonic anhydrase 2, 457 nM at Carbonic anhydrase 4 and 8.7 nM at Carbonic anhydrase 12. Besides, the Ratio Ki came out at 4.1 in the assay listed under Homo sapiens [1]; 0.7 in the assay listed under Homo sapiens [2]; 0.2 in the assay listed under Homo sapiens [3]; 34.6 in the assay listed under Homo sapiens [4]; 8.4 in the assay filed under Homo sapiens [5]; 52.6 in the assay filed under Homo sapiens [6].

Consider `NS(=O)(=O)c1ccc(CCN(CCc2ccccc2)C(=O)CN(CCC(=O)O)CCc2ccccc2)cc1`, for which the Ki at Carbonic anhydrase 1 was 203 nM; on Carbonic anhydrase 2, 72 nM; on Carbonic anhydrase 4, 2330 nM; at Carbonic anhydrase 12 it was 29.7 nM. Further, the Ratio Ki in the assay listed under Homo sapiens [1] came out at 2.8; in the assay listed under Homo sapiens [2] it was 0.09; in the assay listed under Homo sapiens [3] it was 0.03; in the assay listed under Homo sapiens [4] it was 6.9; in the assay listed under Homo sapiens [5] it was 2.4; in the assay filed under Homo sapiens [6], 78.5.

`CCCCCCN(CCCCCC)CCC(=O)N(CCc1ccccc1)CCc1ccc(S(N)(=O)=O)cc1`: the Ki at Carbonic anhydrase 1 amounted to 518 nM; on Carbonic anhydrase 2, 781 nM; on Carbonic anhydrase 4, 3410 nM; on Carbonic anhydrase 12, 62.5 nM. Also, the Ratio Ki in the assay listed under Homo sapiens [1] was determined as 0.7; in the assay listed under Homo sapiens [2], 0.2; in the assay filed under Homo sapiens [3], 0.2; in the assay listed under Homo sapiens [4] it was 8.3; in the assay filed under Homo sapiens [5], 12.5; in the assay listed under Homo sapiens [6], 54.6.

For `NCCCN(CCc1ccccc1)CC(=O)N(CCc1ccccc1)CCc1ccc(S(N)(=O)=O)cc1`, the Ki at Carbonic anhydrase 1 is 242 nM; on Carbonic anhydrase 2 it was 367 nM; on Carbonic anhydrase 4 it was 2150 nM; at Carbonic anhydrase 12, 83.7 nM. For the same molecule, the Ratio Ki in the assay listed under Homo sapiens [1] stood at 0.7; in the assay listed under Homo sapiens [2], 0.1; in the assay filed under Homo sapiens [3], 0.2; in the assay filed under Homo sapiens [4] it was 2.9; in the assay listed under Homo sapiens [5], 4.4; in the assay filed under Homo sapiens [6], 25.7.

As for `NS(=O)(=O)c1ccc(CCN(Cc2ccccc2)C(=O)CCN(Cc2ccccc2)Cc2ccccc2)cc1`, the inhibition constant Ki came out at 692 nM on Carbonic anhydrase 1, 559 nM on Carbonic anhydrase 2, 4640 nM at Carbonic anhydrase 4 and 303 nM at Carbonic anhydrase 12. Also, the Ratio Ki in the assay listed under Homo sapiens [1] came to 1.2; in the assay listed under Homo sapiens [2] it was 0.2; in the assay filed under Homo sapiens [3], 0.1; in the assay filed under Homo sapiens [4] it was 2.3; in the assay filed under Homo sapiens [5], 1.8; in the assay filed under Homo sapiens [6], 15.3.

For `CCCCCCN(CCCCCC)CCC(=O)N(CCc1ccc(S(N)(=O)=O)cc1)Cc1ccco1`, the inhibition constant Ki is 220 nM on Carbonic anhydrase 1, 60.4 nM at Carbonic anhydrase 2, 3150 nM on Carbonic anhydrase 4 and 9.7 nM on Carbonic anhydrase 12. Moreover, the Ratio Ki in the assay listed under Homo sapiens [1] was 3.6; in the assay filed under Homo sapiens [2] it was 0.07; in the assay listed under Homo sapiens [3] it was 0.02; in the assay filed under Homo sapiens [4], 22.7; in the assay listed under Homo sapiens [5], 6.2; in the assay filed under Homo sapiens [6], 325.

As to `NS(=O)(=O)c1ccc(CCNCc2ccco2)cc1`, the Ki was 68.4 nM on Carbonic anhydrase 1, 62.8 nM on Carbonic anhydrase 2, 1580 nM at Carbonic anhydrase 4 and 55.4 nM at Carbonic anhydrase 12. Besides, the Ratio Ki came to 1.1 in the assay listed under Homo sapiens [1]; 0.04 in the assay filed under Homo sapiens [2]; 0.04 in the assay listed under Homo sapiens [3]; 1.2 in the assay filed under Homo sapiens [4]; 1.1 in the assay filed under Homo sapiens [5]; 28.6 in the assay listed under Homo sapiens [6].

Consider `CCCCCCN(CCCCCC)CC(=O)N(CCc1ccc(S(N)(=O)=O)cc1)Cc1ccccc1`, for which the inhibitory constant (Ki) at Carbonic anhydrase 1 is 879 nM; on Carbonic anhydrase 2 it was 237 nM; on Carbonic anhydrase 4, > 10000 nM; at Carbonic anhydrase 12, 92.8 nM. Moreover, the Ratio Ki is 3.7 in the assay filed under Homo sapiens [1]; < 0.09 in the assay filed under Homo sapiens [2]; < 0.02 in the assay filed under Homo sapiens [3]; 9.5 in the assay filed under Homo sapiens [4]; 2.5 in the assay listed under Homo sapiens [5]; > 108 in the assay filed under Homo sapiens [6].

As for `CCCCCCN(CCCCCC)CCC(=O)N(CCc1ccc(S(N)(=O)=O)cc1)Cc1ccccc1`, the Ki came out at 308 nM at Carbonic anhydrase 1, 578 nM on Carbonic anhydrase 2, 3460 nM on Carbonic anhydrase 4 and 77.8 nM at Carbonic anhydrase 12. Besides, the Ratio Ki was 0.5 in the assay filed under Homo sapiens [1]; 0.09 in the assay listed under Homo sapiens [2]; 0.2 in the assay filed under Homo sapiens [3]; 4 in the assay filed under Homo sapiens [4]; 7.4 in the assay listed under Homo sapiens [5]; 44.4 in the assay listed under Homo sapiens [6].

For `NCCCN(CCc1ccccc1)CC(=O)N(CCc1ccc(S(N)(=O)=O)cc1)Cc1ccc2ccccc2c1`, the Ki at Carbonic anhydrase 1 was 507 nM; at Carbonic anhydrase 2 it was 5.6 nM; at Carbonic anhydrase 4, 819 nM; at Carbonic anhydrase 12, 10.5 nM. Besides, the Ratio Ki turned out to be 90.5 in the assay listed under Homo sapiens [1]; 0.6 in the assay filed under Homo sapiens [2]; 0.007 in the assay filed under Homo sapiens [3]; 48.3 in the assay filed under Homo sapiens [4]; 0.5 in the assay listed under Homo sapiens [5]; 78 in the assay listed under Homo sapiens [6].

`NS(=O)(=O)c1ccc(CCNCc2ccc([N+](=O)[O-])cc2)cc1`: the Ki on Carbonic anhydrase 1 was 224 nM; at Carbonic anhydrase 2, 121 nM; on Carbonic anhydrase 4, 1690 nM; on Carbonic anhydrase 12 it was 77.4 nM. Besides, the Ratio Ki in the assay filed under Homo sapiens [1] worked out at 1.9; in the assay listed under Homo sapiens [2], 0.1; in the assay listed under Homo sapiens [3], 0.07; in the assay listed under Homo sapiens [4], 2.9; in the assay filed under Homo sapiens [5], 1.6; in the assay filed under Homo sapiens [6], 21.4.

On to `CCCCCCCC/C=C\CCCCCCCCNC(=O)CCN(CCc1ccccc1)CC(=O)N(CCc1ccc(S(N)(=O)=O)cc1)Cc1ccco1`, for which the Ki at Carbonic anhydrase 1 worked out at 738 nM; at Carbonic anhydrase 2, 132 nM; at Carbonic anhydrase 4, 1810 nM; on Carbonic anhydrase 12, 5.5 nM. In addition, the Ratio Ki in the assay filed under Homo sapiens [1] stood at 5.6; in the assay listed under Homo sapiens [2] it was 0.4; in the assay listed under Homo sapiens [3], 0.07; in the assay filed under Homo sapiens [4], 134; in the assay listed under Homo sapiens [5], 24; in the assay filed under Homo sapiens [6] it was 329.

`N#CCCNCCc1ccc(S(N)(=O)=O)cc1`: the Ki at Carbonic anhydrase 1 was found to be 105 nM; at Carbonic anhydrase 2, 154 nM; on Carbonic anhydrase 4, 5550 nM; on Carbonic anhydrase 12 it was 113 nM. The Ratio Ki stood at 0.7 in the assay filed under Homo sapiens [1]; 0.02 in the assay listed under Homo sapiens [2]; 0.03 in the assay filed under Homo sapiens [3]; 0.9 in the assay listed under Homo sapiens [4]; 1.4 in the assay filed under Homo sapiens [5]; 49 in the assay filed under Homo sapiens [6].

For the molecule `CCCCCCCCN(CCCCCCCC)CC(=O)N(CCc1ccc(S(N)(=O)=O)cc1)Cc1ccccc1`, the Ki was 947 nM on Carbonic anhydrase 1, 844 nM at Carbonic anhydrase 2, > 10000 nM at Carbonic anhydrase 4 and 99.4 nM on Carbonic anhydrase 12. Further, the Ratio Ki in the assay filed under Homo sapiens [1] is 1.1; in the assay filed under Homo sapiens [2], < 0.09; in the assay filed under Homo sapiens [3], < 0.08; in the assay listed under Homo sapiens [4], 9.5; in the assay filed under Homo sapiens [5], 8.5; in the assay filed under Homo sapiens [6] it was > 101.

`N#CCCN(CCc1ccccc1)CC(=O)N(CCc1ccc(S(N)(=O)=O)cc1)Cc1ccc(F)cc1`: the Ki on Carbonic anhydrase 1 is 676 nM; at Carbonic anhydrase 2, 133 nM; on Carbonic anhydrase 4, 4130 nM; at Carbonic anhydrase 12 it was 9.8 nM. Further, the Ratio Ki in the assay listed under Homo sapiens [1] was 5.1; in the assay listed under Homo sapiens [2], 0.2; in the assay listed under Homo sapiens [3], 0.03; in the assay listed under Homo sapiens [4], 69.8; in the assay listed under Homo sapiens [5], 13.6; in the assay filed under Homo sapiens [6], 422.

Turning to `NS(=O)(=O)c1ccc(CCNCCc2ccccc2)cc1`, the Ki at Carbonic anhydrase 1 was 278 nM; on Carbonic anhydrase 2 it was 89.1 nM; on Carbonic anhydrase 4, 3590 nM; at Carbonic anhydrase 12 it was 104 nM. Also, the Ratio Ki in the assay listed under Homo sapiens [1] was determined as 3.1; in the assay filed under Homo sapiens [2], 0.08; in the assay filed under Homo sapiens [3], 0.02; in the assay listed under Homo sapiens [4], 2.7; in the assay listed under Homo sapiens [5] it was 0.9; in the assay filed under Homo sapiens [6], 34.4.

Consider `NS(=O)(=O)c1ccc(CCNCc2ccccc2)cc1`, for which the inhibitory constant (Ki) at Carbonic anhydrase 4 turned out to be 2850 nM; on Carbonic anhydrase 12, 65.4 nM.

In the case of `N#CCCN(CCc1ccccc1)CC(=O)N(CCc1ccc(S(N)(=O)=O)cc1)Cc1ccc2ccccc2c1`, the Ki on Carbonic anhydrase 1 was 685 nM; at Carbonic anhydrase 2 it was 248 nM; at Carbonic anhydrase 4, 3810 nM; on Carbonic anhydrase 12, 64.9 nM. For the same molecule, the Ratio Ki in the assay listed under Homo sapiens [1] is 2.8; in the assay listed under Homo sapiens [2], 0.2; in the assay listed under Homo sapiens [4], 10.5; in the assay listed under Homo sapiens [5], 3.8; in the assay filed under Homo sapiens [6] it was 58.8.

As to `NS(=O)(=O)c1ccc(CCN(Cc2ccccc2)C(=O)CN(Cc2ccccc2)Cc2ccccc2)cc1`, the Ki on Carbonic anhydrase 1 was 866 nM; at Carbonic anhydrase 2, 412 nM; at Carbonic anhydrase 4, > 10000 nM; at Carbonic anhydrase 12 it was 98.8 nM. In addition, the Ratio Ki in the assay filed under Homo sapiens [1] was 2.1; in the assay filed under Homo sapiens [2], < 0.09; in the assay filed under Homo sapiens [3] it was < 0.04; in the assay filed under Homo sapiens [4] it was 8.8; in the assay listed under Homo sapiens [6], > 101.

The values are drawn from ChEMBL document CHEMBL4613327, “Sulfonamide Inhibitors of Human Carbonic Anhydrases Designed through a Three-Tails Approach: Improving Ligand/Isoform Matching and Selectivity of Action” (J Med Chem, 2020).
